ChEMBL document CHEMBL1155847, “Novel indoline-based acyl-CoA:cholesterol acyltransferase inhibitor with antiperoxidative activity: improvement of physicochemical properties and biological activities by introduction of carboxylic acid” (J Med Chem, 2008)
In brackets after ≈: the same amount, converted by molar mass. Activity calls are given as the source filed them. The rule behind the calls is not given here.

Experiments:
[1] = Solubility in water at pH 7.0; assay type: physicochemical
Outline: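 6 mg of compound shaken 30 min at room temperature in 3 mL 1/15 M potassium phosphate buffer pH 7.0, centrifuged and filtered (0.45 µm). Filtrate concentration by HPLC.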

[2] = Distribution coefficient, log D at pH 7.0; assay type: physicochemical; settings: octanol/water
Outline: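 5 mg of compound in 5 mL octanol shaken 30 min at room temperature with 5 mL 1/15 M potassium phosphate buffer pH 7.0, then centrifuged. Both phases quantified by HPLC. log D taken as log of the octanol/buffer concentration ratio.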

[3] = target: T1, Acyl-CoA:cholesterol acyltransferase (Oryctolagus cuniculus, UniProt Q95214); test: Inhibition of normocholesterolemic rabbit liver ACAT
T1 sequence (Q95214 whole entry): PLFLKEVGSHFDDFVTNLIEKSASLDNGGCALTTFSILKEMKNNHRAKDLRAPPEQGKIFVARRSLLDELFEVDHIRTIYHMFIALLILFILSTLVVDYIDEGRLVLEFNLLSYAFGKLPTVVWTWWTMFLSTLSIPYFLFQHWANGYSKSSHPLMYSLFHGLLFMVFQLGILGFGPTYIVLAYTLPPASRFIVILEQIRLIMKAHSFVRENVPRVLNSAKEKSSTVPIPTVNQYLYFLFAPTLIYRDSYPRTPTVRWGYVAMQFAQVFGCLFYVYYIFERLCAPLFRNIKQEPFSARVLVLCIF
Outline: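 Liver from normocholesterolemic male Japanese White rabbits homogenized in sucrose/phosphate/EDTA/dithioerythritol buffer pH 7.4. Microsomes collected by 12000g then 105000g spins. Then 30 nmol [1-¹⁴C]oleoyl-CoA added, 20 min at 37 °C. Cholesteryl ester extracted and separated by TLC.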

[4] = AUC in Sprague-Dawley rat at 10 mg/kg, po; assay type: ADME, organism-based; design: dose 10 mg/kg, route oral; settings: plasma
Outline: (§1)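 Male SD rats, 6-7 weeks, fasted overnight, n = 3; single oral 10 mg/kg dose suspended in 5% arabic gum. Jugular-vein heparinized blood at 0.5, 1, 3, 5, 8, 24 h; plasma free-form compound by HPLC. AUC taken over 24 h.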

Brain = test: Antiperoxidative activity in Sprague-Dawley rat brain assessed as inhibition of malonaldehyde level; assay type: functional, tissue-based
Outline: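 Cerebral cortex from male SD rats (6 weeks) homogenized in ice-cold 50 mM PBS pH 7.4, spun 1300g. Supernatant incubated 37 °C, 30 min with vehicle or compound. Stopped with 20% TCA; thiobarbituric acid reaction at 100 °C, 15 min; MDA read at 532 nm, less pre-assay MDA. Duplicate assay, n = 2.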

[5] = target: T2, Sterol O-acyltransferase 1 (Homo sapiens, UniProt P35610); test: Inhibition of ACAT-mediated esterified cholesterol accumulation in human THP1 cells exposed to acetyl-LDL during differentiation assessed as effect on foam cell formation; assay type: cell-based, THP-1
T2 sequence (P35610 whole entry): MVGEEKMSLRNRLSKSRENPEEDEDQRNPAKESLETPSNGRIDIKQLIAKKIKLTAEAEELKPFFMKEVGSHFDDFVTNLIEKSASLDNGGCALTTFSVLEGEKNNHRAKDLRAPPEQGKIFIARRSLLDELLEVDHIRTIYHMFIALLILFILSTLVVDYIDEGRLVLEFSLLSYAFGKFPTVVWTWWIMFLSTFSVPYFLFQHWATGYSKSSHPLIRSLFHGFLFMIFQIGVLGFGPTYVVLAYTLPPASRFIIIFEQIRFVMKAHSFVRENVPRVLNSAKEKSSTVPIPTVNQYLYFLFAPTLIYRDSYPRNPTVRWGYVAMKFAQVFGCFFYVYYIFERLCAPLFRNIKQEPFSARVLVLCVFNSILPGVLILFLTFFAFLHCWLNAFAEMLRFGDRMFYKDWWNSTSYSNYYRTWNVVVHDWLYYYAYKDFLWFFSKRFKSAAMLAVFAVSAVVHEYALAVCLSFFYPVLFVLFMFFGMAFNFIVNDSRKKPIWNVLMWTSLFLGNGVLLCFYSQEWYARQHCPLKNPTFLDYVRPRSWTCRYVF

[6] = target: Phosphatidylcholine-sterol acyltransferase (Rattus norvegicus) (UniProt P18424); test: Inhibition of rat LCAT up to 10 uM
Sequence of Phosphatidylcholine-sterol acyltransferase (Rattus norvegicus) (P18424 whole entry, looked up): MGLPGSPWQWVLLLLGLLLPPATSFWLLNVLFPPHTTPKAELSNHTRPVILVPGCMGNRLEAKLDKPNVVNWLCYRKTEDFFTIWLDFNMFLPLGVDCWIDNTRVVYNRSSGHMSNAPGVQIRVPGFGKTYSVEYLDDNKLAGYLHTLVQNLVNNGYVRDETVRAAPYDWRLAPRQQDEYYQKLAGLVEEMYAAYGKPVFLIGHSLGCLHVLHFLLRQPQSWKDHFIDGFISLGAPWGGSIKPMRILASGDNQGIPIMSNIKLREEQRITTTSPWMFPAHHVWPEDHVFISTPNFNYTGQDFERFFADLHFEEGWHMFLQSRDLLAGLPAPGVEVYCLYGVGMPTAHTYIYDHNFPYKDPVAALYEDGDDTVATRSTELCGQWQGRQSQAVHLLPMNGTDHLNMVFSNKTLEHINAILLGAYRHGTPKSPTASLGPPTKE

Plasma = test: Inhibition of LDL oxidation in genetically hypercholesterolemic KHC rabbit plasma assessed as malonaldehyde level after 1 hr; assay type: functional, cell-free; settings: Oryctolagus cuniculus
Outline: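 LDL fraction isolated from plasma of male KHC rabbits and oxidized with CuSO₄ 5 µM at 37 °C for 1 h with vehicle or compound. Oxidation read as MDA. IC50 from duplicate tubes per concentration; n = 4.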

[7] = Inhibition of lipid peroxidation in genetically hypercholesterolemic KHC rabbit serum assessed as malonaldehyde level after 4 hrs; assay type: functional, cell-free; settings: Oryctolagus cuniculus
Outline: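 Heparinized ear-artery plasma from KHC rabbits (2.4-2.7 kg) incubated with CuSO₄ 2 mM at 37 °C for 4 h with vehicle or compound. Lipid peroxide measured as MDA by kit. IC50 from duplicate tubes; n = 2.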

[8] = target: T2, Sterol O-acyltransferase 1; test: Inhibition of ACAT-mediated esterified cholesterol accumulation in human THP1 cells exposed to acetyl-LDL after differentiation assessed as effect on foam cell formation; assay type: cell-based, THP-1
Outline: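 THP-1 cells first differentiated 3 days in RPMI-1640/10% FBS with PMA 200 nM and 2-mercaptoethanol 50 µM. Then washed and cultured 2 days with 50 µM 2-mercaptoethanol, acetyl-LDL 400 µg/mL from KHC rabbit plasma, and compound. Lipids extracted with hexane/isopropanol; esterified cholesterol = total minus free cholesterol, enzymatic; protein by Lowry. Duplicate assay, n = 4.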

Oryctolagus cuniculus [9] = test: Hypolipidemic effect in high-cholesterol diet fed Japanese white rabbit assessed as HDL cholesterol level at 1 mg/kg/day, po for 7 days; assay type: functional
Outline: (§2)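 Male Japanese white rabbits (2.5-3.0 kg) fed 1% cholesterol diet for 7 days with once-daily oral dosing in 5% arabic gum, or vehicle (n = 5/group). Fasted overnight after the final dose; ear-artery blood. Serum total and HDL cholesterol by enzymatic kit.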

Syrian golden hamster [10] = test: Hypolipidemic effect in regular diet fed Syrian hamster assessed as LDL/VLDL cholesterol level at 3 mg/kg/day, po for 3 weeks; assay type: functional, Mesocricetus auratus
Outline: (§3)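 Male Syrian hamsters, 9 weeks, regular diet for 3 weeks with once-daily oral dosing in 5% arabic gum, or vehicle (n = 5/group). Abdominal-aorta blood 24 h after the last dose, under pentobarbital. Serum total and HDL cholesterol by enzymatic kit.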

Rattus norvegicus [11] = test: Hypolipidemic effect in high-cholesterol diet fed Wistar rat assessed as HDL cholesterol level at 3 mg/kg/day, po for 3 days; assay type: functional
Outline: (§4)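 Male Wistar rats, 8-9 weeks, on a diet of 1% cholesterol, 0.5% cholic acid and 10% coconut oil for 3 days; dosed orally once daily in 5% arabic gum, or vehicle (n = 5/group). Fasted 5 h after the last dose; abdominal-aorta blood under pentobarbital. Serum total and HDL cholesterol measured enzymatically.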

[12] = target: T1, Acyl-CoA:cholesterol acyltransferase; test: Inhibition of ACAT in hyperlipidemic white rabbit intestine microsomes assessed as esterified cholesterol accumulation; design: species or system Microsome
Outline: (§5)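 Microsomes (12000g then 105000g spins at 4 °C, sucrose/phosphate/EDTA/dithioerythritol buffer pH 7.4) from hypercholesterolemic rabbit tissues, in 154 mM phosphate pH 7.4 with BSA. Compound preincubated 5 min at 37 °C, then 30 nmol [1-14C]oleoyl-CoA added. Reaction at 37 °C: adrenal 10 min, intestine 7.5 min, liver 20 min, macrophage 30 min. Labelled cholesteryl ester extracted and resolved by TLC. IC50 from duplicate tubes.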

[13] = Cmax in Sprague-Dawley rat at 10 mg/kg, po; assay type: ADME, organism-based; design: dose 10 mg/kg, route oral; settings: in vivo; outline: as §1
Syrian golden hamster [14] = test: Hypolipidemic effect in regular diet fed Syrian hamster assessed as HDL:HDL cholesterol level at 3 mg/kg/day, po for 3 weeks; assay type: functional, Mesocricetus auratus; outline: as §3
Cavia porcellus = test: Adrenotoxicity in guinea pig at 100 mg/kg/day administered for 4 days; assay type: toxicity, organism-based; settings: in vivo, 96 h
[15] = Cmax in Japanese white rabbit at 10 mg/kg, po; assay type: ADME, organism-based, Oryctolagus cuniculus; design: dose 10 mg/kg, route oral; settings: in vivo
Outline: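 Oral 10 mg/kg in 5% arabic gum to male Japanese white rabbits (2.7-3.0 kg, n = 4). Ear-vein heparinized blood at 0.25, 0.5, 1, 2, 3, 5, 8, 24 h. Free-form concentration in plasma by HPLC.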

[16] = target: T1, Acyl-CoA:cholesterol acyltransferase; test: Inhibition of ACAT in microsomes from hyperlipidemic white rabbit macrophages assessed as esterified cholesterol accumulation; outline: as §5
Canis familiaris [17] = test: Hypolipidemic effect in Western diet fed Beagle dog assessed as LDL/VLDL cholesterol level at 3 mg/kg/day, po for 7 days; assay type: functional, Canis lupus familiaris
Outline: (§6)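 Male beagles (8.8-12.0 kg) fed a Western diet (meat, eggs, butter) for 7 days with once-daily oral dosing in 5% arabic gum, or vehicle (n = 3/group). […] blood 24 h after the last dose. Serum total and HDL cholesterol measured enzymatically.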

Rattus norvegicus [18] = test: Hypolipidemic effect in high-cholesterol diet fed Wistar rat assessed as LDL/VLDL cholesterol level at 3 mg/kg/day, po for 3 days; assay type: functional; outline: as §4
Oryctolagus cuniculus [19] = test: Hypolipidemic effect in high-cholesterol diet fed Japanese white rabbit assessed as LDL/VLDL cholesterol level at 1 mg/kg/day, po for 7 days; assay type: functional; outline: as §2
[20] = target: T1, Acyl-CoA:cholesterol acyltransferase; test: Inhibition of ACAT in hyperlipidemic white rabbit liver microsomes assessed as esterified cholesterol accumulation; design: species or system Microsome; outline: as §5
Canis familiaris [21] = test: Hypolipidemic effect in Western diet fed Beagle dog assessed as HDL:HDL cholesterol level at 3 mg/kg/day, po for 7 days; assay type: functional, Canis lupus familiaris; outline: as §6
[22] = Cmax in Beagle dog at 10 mg/kg, po; assay type: ADME, organism-based, Canis lupus familiaris; design: dose 10 mg/kg, route oral; settings: in vivo
Outline: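 Male beagles (9.0-11.6 kg, n = 4) dosed orally at 10 mg/kg as a 5% arabic gum suspension. Heparinized jugular-vein blood at 0.25, 0.5, 1, 2, 3, 5, 8, 12 h. Plasma free-form drug measured by HPLC.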

[23] = target: T1, Acyl-CoA:cholesterol acyltransferase; test: Inhibition of ACAT in hyperlipidemic white rabbit adrenal microsomes assessed as esterified cholesterol accumulation; design: species or system Adrenal gland; outline: as §5

Compound | solubility [1] | logD [2] | IC50 [3] | AUC [4] | IC50 (Brain) | IC50 [5] | other results
CCCCCCCCN1CCc2c(C)c(Cc3nnn[nH]3)c(C)c(NC(=O)C(C)(C)C)c21 | 66 µg/mL (≈ 150 µM) | 3.7 | > 10 µM | 6600 ng·h/mL | 1.7 µM | > 10 µM | 
CCCCCCCCN1CCc2c(C)cc(C)c(NC(=O)C(C)(C)CCC(=O)O)c21.Cl | 401 µg/mL | 3 |  |  |  |  | 
CCCCCCCCN1CCc2c(C)cc(C)c(NC(=O)C(C)(C)C)c21 |  |  |  | 200 ng·h/mL | 3.1 µM |  | 
CCCCCCCCN1CCc2c(C)cc(C)c(NC(=O)C(C)(C)C)c21.Cl | 0.08 µg/mL | 6.2 |  |  |  |  | 
CCCCCCCCN1CC(CCC(=O)O)c2c(C)cc(C)c(NC(=O)C(C)(C)C)c21.Cl (stereo unspecified) | 355 µg/mL | 3.5 |  |  |  |  | 
CCCCCCCCN1CCc2c(C)c(CC(=O)O)c(C)c(NC(=O)C(C)(C)C)c21 |  |  |  |  |  |  | Activity [6]: inactive
CCCCCCCCN1CCc2c(C)cc(C)c(NC(=O)C(C)(C)CCC(=O)O)c21 |  |  | > 10 µM | 5000 ng·h/mL | 6.6 µM | > 10 µM | 
Cc1cc(C)c(NC(=O)C(C)(C)C)c2c1CCN2CCCCCCCCCC(=O)O |  |  | 5.5 µM | 100 ng·h/mL | 48.3 µM | > 10 µM | 
CCCCCCCCN1CC(CCC(=O)O)c2c(C)cc(C)c(NC(=O)C(C)(C)C)c21 (stereo unspecified) |  |  | 5 µM | 1700 ng·h/mL | 4.2 µM | 3.6 µM | 
Cc1cc(C)c(NC(=O)C(C)(C)C)c2c1CCN2CCCCCCCCCC(=O)O.Cl | 732 µg/mL | 2.8 |  |  |  |  | 
CCCCCCCCN1CCc2c(C)c(CN)c(C)c(NC(=O)C(C)(C)C)c21 |  |  |  |  | 4.2 µM |  | 
CCCCCCCCN1CCc2c(C)c(CN)c(C)c(NC(=O)C(C)(C)C)c21.Cl.Cl | 857 µg/mL | 2.3 |  |  |  |  | 
CC(C)(Sc1cc(C(C)(C)C)c(O)c(C(C)(C)C)c1)Sc1cc(C(C)(C)C)c(O)c(C(C)(C)C)c1 [PROBUCOL] |  |  |  |  |  |  | IC50 (Plasma): 132 µM; IC50 [7]: 21.6 µM
CCCCCCCCN1CCc2c(C)c(CC(=O)O)c(C)c(NC(=O)C(C)(C)C)c21 [PACTIMIBE] |  |  | 1.2 µM | 1500 ng·h/mL | 1.3 µM | 1.8 µM | IC50 [8]: 0.3 µM; Activity (Oryctolagus cuniculus [9]): 15.4 mg/dL; Activity (Syrian golden hamster [10]): 70.3 mg/dL; Activity (Rattus norvegicus [11]): 29.4 mg/dL; IC50 [12]: 0.72 µM; Cmax [13]: 2.2 µM; Activity (Syrian golden hamster [14]): 58.3 mg/dL; Activity (Cavia porcellus): Non-toxic; IC50 (Plasma): 0.98 µM; Cmax [15]: 7.2 µM; IC50 [16]: 1.9 µM; Activity (Canis familiaris [17]): 31.6 mg/dL; Activity (Rattus norvegicus [18]): 9.7 mg/dL; Activity (Oryctolagus cuniculus [19]): 119.5 mg/dL; IC50 [20]: 0.69 µM; Activity (Canis familiaris [21]): 141.3 mg/dL; Cmax [22]: 26.8 µM; IC50 [7]: 4.4 µM; IC50 [23]: 15.9 µM
CC(C)c1cc(C(C)C)c(CC(=O)NS(=O)(=O)Oc2c(C(C)C)cccc2C(C)C)c(C(C)C)c1 [AVASIMIBE] |  |  | 7.6 µM |  |  | 1.5 µM | 
CCCCCCCCN1CCc2c(C)c(CC(=O)O)c(C)c(NC(=O)C(C)(C)C)c21.CCCCCCCCN1CCc2c(C)c(CC(=O)O)c(C)c(NC(=O)C(C)(C)C)c21.O=S(=O)(O)O [PACTIMIBE SULFATE] | 1450 µg/mL | 2.9 |  |  |  |  | 
